Measurements published in ChEMBL document CHEMBL2157941, “Synthesis and characterization of some new quinoline based derivatives endowed with broad spectrum antimicrobial potency” (2012).
Converted amounts (≈) assume the structure as drawn.

Columns and labels:
Type in all cases: functional
Aspergillus niger = assay: Antifungal activity against Aspergillus niger MTCC 282 after 48 hrs by serial broth dilution method; settings: MTCC 282, 48 h
Procedure, shortened: (§1)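 Read-out was the individual minimum inhibitory concentration for each bacterial or fungal strain.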

Escherichia coli = assay: Antibacterial activity against Escherichia coli MTCC 443 after 24 hrs by serial broth dilution method; settings: MTCC 443, 24 h; procedure, shortened: as §1
Streptococcus pyogenes = assay: Antibacterial activity against Streptococcus pyogenes MTCC 442 after 24 hrs by serial broth dilution method; settings: MTCC 442, 24 h; procedure, shortened: as §1
Staphylococcus aureus = assay: Antibacterial activity against Staphylococcus aureus MTCC 96 after 24 hrs by serial broth dilution method; settings: MTCC 96, 24 h; procedure, shortened: as §1
Pseudomonas aeruginosa = assay: Antibacterial activity against Pseudomonas aeruginosa MTCC 1688 after 24 hrs by serial broth dilution method; settings: MTCC 1688, 24 h; procedure, shortened: as §1
Candida albicans = assay: Antifungal activity against Candida albicans MTCC 227 after 48 hrs by serial broth dilution method; settings: MTCC 227, 48 h; procedure, shortened: as §1
Aspergillus clavatus = assay: Antifungal activity against Aspergillus clavatus MTCC 1323 after 48 hrs by serial broth dilution method; settings: MTCC 1323, 48 h; procedure, shortened: as §1

Structure (SMILES) | MIC (Aspergillus niger) | MIC (Escherichia coli) | MIC (Streptococcus pyogenes) | MIC (Staphylococcus aureus) | MIC (Pseudomonas aeruginosa) | MIC (Candida albicans) | MIC (Aspergillus clavatus)
O=C(CN1CCOCC1)Nc1nc(-c2cccc(F)c2)cc(-c2cc3cc(F)ccc3nc2Cl)n1 | 250 µg/mL (≈ 504 µM) | 100 µg/mL (≈ 202 µM) | 250 µg/mL (≈ 504 µM) | 250 µg/mL (≈ 504 µM) | 100 µg/mL (≈ 202 µM) | 250 µg/mL (≈ 504 µM) | 250 µg/mL (≈ 504 µM)
O=C(CN1CCOCC1)Nc1nc(-c2ccc(F)cc2)cc(-c2cc3cc(F)ccc3nc2Cl)n1 | 100 µg/mL (≈ 202 µM) | 50 µg/mL (≈ 101 µM) | 100 µg/mL (≈ 202 µM) | 100 µg/mL (≈ 202 µM) | 50 µg/mL (≈ 101 µM) | 100 µg/mL (≈ 202 µM) | 100 µg/mL (≈ 202 µM)
O=C(CN1CCOCC1)Nc1nc(-c2ccc(O)cc2)cc(-c2cc3cc(F)ccc3nc2Cl)n1 | 500 µg/mL (≈ 1010 µM) | 500 µg/mL (≈ 1010 µM) | 1000 µg/mL (≈ 2020 µM) | 1000 µg/mL (≈ 2020 µM) | 1000 µg/mL (≈ 2020 µM) | 500 µg/mL (≈ 1010 µM) | 1000 µg/mL (≈ 2020 µM)
O=C1CSC(N2N=C(c3ccc(O)cc3)CC2c2cc3cc(F)ccc3nc2Cl)=N1 (centres undefined) | 500 µg/mL (≈ 1130 µM) | 500 µg/mL (≈ 1130 µM) | 250 µg/mL (≈ 567 µM) | 500 µg/mL (≈ 1130 µM) | 250 µg/mL (≈ 567 µM) | 1000 µg/mL (≈ 2270 µM) | 1000 µg/mL (≈ 2270 µM)
O=C(CN1CCOCC1)Nc1nc(-c2ccccc2)cc(-c2cc3cc(F)ccc3nc2Cl)n1 | 500 µg/mL (≈ 1050 µM) | 250 µg/mL (≈ 523 µM) | 250 µg/mL (≈ 523 µM) | 500 µg/mL (≈ 1050 µM) | 500 µg/mL (≈ 1050 µM) | 1000 µg/mL (≈ 2090 µM) | 250 µg/mL (≈ 523 µM)
O=C(CN1CCOCC1)Nc1nc(-c2ccc([N+](=O)[O-])cc2)cc(-c2cc3cc(F)ccc3nc2Cl)n1 | 100 µg/mL (≈ 191 µM) | 25 µg/mL (≈ 47.8 µM) | 100 µg/mL (≈ 191 µM) | 100 µg/mL (≈ 191 µM) | 50 µg/mL (≈ 95.6 µM) | 100 µg/mL (≈ 191 µM) | 50 µg/mL (≈ 95.6 µM)
O=C(CN1CCOCC1)Nc1nc(-c2ccc(Cl)cc2)cc(-c2cc3cc(F)ccc3nc2Cl)n1 | 100 µg/mL (≈ 195 µM) | 100 µg/mL (≈ 195 µM) | 100 µg/mL (≈ 195 µM) | 250 µg/mL (≈ 488 µM) | 50 µg/mL (≈ 97.6 µM) | 250 µg/mL (≈ 488 µM) | 100 µg/mL (≈ 195 µM)
O=C1CSC(N2N=C(c3ccc([N+](=O)[O-])cc3)CC2c2cc3cc(F)ccc3nc2Cl)=N1 (centres undefined) | 100 µg/mL (≈ 213 µM) | 50 µg/mL (≈ 106 µM) | 50 µg/mL (≈ 106 µM) | 250 µg/mL (≈ 532 µM) | 100 µg/mL (≈ 213 µM) | 250 µg/mL (≈ 532 µM) | 100 µg/mL (≈ 213 µM)
O=C1CSC(N2N=C(c3ccccc3)CC2c2cc3cc(F)ccc3nc2Cl)=N1 (centres undefined) | 1000 µg/mL (≈ 2350 µM) | 500 µg/mL (≈ 1180 µM) | 1000 µg/mL (≈ 2350 µM) | 500 µg/mL (≈ 1180 µM) | 250 µg/mL (≈ 588 µM) | 1000 µg/mL (≈ 2350 µM) | 500 µg/mL (≈ 1180 µM)
O=C1CSC(N2N=C(c3cccc([N+](=O)[O-])c3)CC2c2cc3cc(F)ccc3nc2Cl)=N1 (centres undefined) | 100 µg/mL (≈ 213 µM) | 250 µg/mL (≈ 532 µM) | 500 µg/mL (≈ 1060 µM) | 1000 µg/mL (≈ 2130 µM) | 500 µg/mL (≈ 1060 µM) | 500 µg/mL (≈ 1060 µM) | 50 µg/mL (≈ 106 µM)
O=C1CSC(N2N=C(c3cccc(F)c3)CC2c2cc3cc(F)ccc3nc2Cl)=N1 (centres undefined) | 500 µg/mL (≈ 1130 µM) | 500 µg/mL (≈ 1130 µM) | 500 µg/mL (≈ 1130 µM) | 500 µg/mL (≈ 1130 µM) | 250 µg/mL (≈ 564 µM) | 100 µg/mL (≈ 226 µM) | 500 µg/mL (≈ 1130 µM)
COc1ccc(C2=NN(C3=NC(=O)CS3)C(c3cc4cc(F)ccc4nc3Cl)C2)cc1 (centres undefined) | 500 µg/mL (≈ 1100 µM) | 1000 µg/mL (≈ 2200 µM) | 1000 µg/mL (≈ 2200 µM) | 500 µg/mL (≈ 1100 µM) | 1000 µg/mL (≈ 2200 µM) | 1000 µg/mL (≈ 2200 µM) | 500 µg/mL (≈ 1100 µM)
O=C1CSC(N2N=C(c3ccc(F)cc3)CC2c2cc3cc(F)ccc3nc2Cl)=N1 (centres undefined) | 250 µg/mL (≈ 564 µM) | 50 µg/mL (≈ 113 µM) | 25 µg/mL (≈ 56.4 µM) | 100 µg/mL (≈ 226 µM) | 50 µg/mL (≈ 113 µM) | 1000 µg/mL (≈ 2260 µM) | 100 µg/mL (≈ 226 µM)
O=C(CN1CCOCC1)Nc1nc(-c2ccccc2O)cc(-c2cc3cc(F)ccc3nc2Cl)n1 | 250 µg/mL (≈ 506 µM) | 1000 µg/mL (≈ 2020 µM) | 500 µg/mL (≈ 1010 µM) | 500 µg/mL (≈ 1010 µM) | 500 µg/mL (≈ 1010 µM) | 1000 µg/mL (≈ 2020 µM) | 500 µg/mL (≈ 1010 µM)
O=C1CSC(N2N=C(c3ccccc3Cl)CC2c2cc3cc(F)ccc3nc2Cl)=N1 (centres undefined) | 100 µg/mL (≈ 218 µM) | 50 µg/mL (≈ 109 µM) | 50 µg/mL (≈ 109 µM) | 250 µg/mL (≈ 544 µM) | 100 µg/mL (≈ 218 µM) | 500 µg/mL (≈ 1090 µM) | 50 µg/mL (≈ 109 µM)
O=C1CSC(N2N=C(c3ccccc3O)CC2c2cc3cc(F)ccc3nc2Cl)=N1 (centres undefined) | 1000 µg/mL (≈ 2270 µM) | 250 µg/mL (≈ 567 µM) | 500 µg/mL (≈ 1130 µM) | 1000 µg/mL (≈ 2270 µM) | 500 µg/mL (≈ 1130 µM) | 1000 µg/mL (≈ 2270 µM) | 1000 µg/mL (≈ 2270 µM)
COc1ccc(-c2cc(-c3cc4cc(F)ccc4nc3Cl)nc(NC(=O)CN3CCOCC3)n2)cc1 | 250 µg/mL (≈ 492 µM) | 500 µg/mL (≈ 984 µM) | 250 µg/mL (≈ 492 µM) | 500 µg/mL (≈ 984 µM) | 250 µg/mL (≈ 492 µM) | 1000 µg/mL (≈ 1970 µM) | 500 µg/mL (≈ 984 µM)
O=C(O)c1cn(C2CC2)c2cc(N3CCNCC3)c(F)cc2c1=O [CIPROFLOXACIN] |  | 25 µg/mL (≈ 75.4 µM) | 50 µg/mL (≈ 151 µM) | 50 µg/mL (≈ 151 µM) |  |  | 

Continued, values first:

MIC (Aspergillus niger) | MIC (Escherichia coli) | MIC (Streptococcus pyogenes) | MIC (Staphylococcus aureus) | MIC (Pseudomonas aeruginosa) | MIC (Candida albicans) | MIC (Aspergillus clavatus) | Structure (SMILES)
100 µg/mL (≈ 191 µM) | 250 µg/mL (≈ 478 µM) | 100 µg/mL (≈ 191 µM) | 250 µg/mL (≈ 478 µM) | 100 µg/mL (≈ 191 µM) | 250 µg/mL (≈ 478 µM) | 500 µg/mL (≈ 956 µM) | O=C(CN1CCOCC1)Nc1nc(-c2cccc([N+](=O)[O-])c2)cc(-c2cc3cc(F)ccc3nc2Cl)n1
100 µg/mL (≈ 283 µM) |  |  |  |  | 500 µg/mL (≈ 1420 µM) | 100 µg/mL (≈ 283 µM) | COC1=CC(=O)C[C@@H](C)[C@]12Oc1c(Cl)c(OC)cc(OC)c1C2=O [GRISEOFULVIN]
100 µg/mL (≈ 195 µM) | 50 µg/mL (≈ 97.6 µM) | 100 µg/mL (≈ 195 µM) | 100 µg/mL (≈ 195 µM) | 100 µg/mL (≈ 195 µM) | 500 µg/mL (≈ 976 µM) | 100 µg/mL (≈ 195 µM) | O=C(CN1CCOCC1)Nc1nc(-c2ccccc2Cl)cc(-c2cc3cc(F)ccc3nc2Cl)n1
50 µg/mL (≈ 101 µM) | 12.5 µg/mL (≈ 25.2 µM) | 50 µg/mL (≈ 101 µM) | 50 µg/mL (≈ 101 µM) | 25 µg/mL (≈ 50.4 µM) | 100 µg/mL (≈ 202 µM) | 25 µg/mL (≈ 50.4 µM) | O=C(CN1CCOCC1)Nc1nc(-c2ccccc2F)cc(-c2cc3cc(F)ccc3nc2Cl)n1
50 µg/mL (≈ 109 µM) | 500 µg/mL (≈ 1090 µM) | 50 µg/mL (≈ 109 µM) | 50 µg/mL (≈ 109 µM) | 250 µg/mL (≈ 544 µM) | 500 µg/mL (≈ 1090 µM) | 100 µg/mL (≈ 218 µM) | O=C1CSC(N2N=C(c3ccc(Cl)cc3)CC2c2cc3cc(F)ccc3nc2Cl)=N1 (centres undefined)
50 µg/mL (≈ 95.6 µM) | 100 µg/mL (≈ 191 µM) | 50 µg/mL (≈ 95.6 µM) | 50 µg/mL (≈ 95.6 µM) | 100 µg/mL (≈ 191 µM) | 100 µg/mL (≈ 191 µM) | 100 µg/mL (≈ 191 µM) | O=C(CN1CCOCC1)Nc1nc(-c2ccccc2[N+](=O)[O-])cc(-c2cc3cc(F)ccc3nc2Cl)n1
25 µg/mL (≈ 53.2 µM) | 25 µg/mL (≈ 53.2 µM) | 25 µg/mL (≈ 53.2 µM) | 100 µg/mL (≈ 213 µM) | 12.5 µg/mL (≈ 26.6 µM) | 100 µg/mL (≈ 213 µM) | 12.5 µg/mL (≈ 26.6 µM) | O=C1CSC(N2N=C(c3ccccc3[N+](=O)[O-])CC2c2cc3cc(F)ccc3nc2Cl)=N1 (centres undefined)
50 µg/mL (≈ 113 µM) | 25 µg/mL (≈ 56.4 µM) | 100 µg/mL (≈ 226 µM) | 100 µg/mL (≈ 226 µM) | 50 µg/mL (≈ 113 µM) | 250 µg/mL (≈ 564 µM) | 500 µg/mL (≈ 1130 µM) | O=C1CSC(N2N=C(c3ccccc3F)CC2c2cc3cc(F)ccc3nc2Cl)=N1 (centres undefined)
